Results reported in ChEMBL document CHEMBL3259731, “Design, synthesis, and biological evaluation of novel FAK scaffold inhibitors targeting the FAK-VEGFR3 protein-protein interaction” (Eur J Med Chem, 2014).
Structures can show the parent of a compound that is named as a salt. Active and inactive are the calls of the source.

Tests used:
[1] = molecular target: T1, Focal adhesion kinase 1/vascular endothelial growth factor receptor 3 (Homo sapiens) (UniProt P35916+Q05397); assay: Inhibition of FAK/VEGFR-3 interaction in human MIAPaCa2 cells transfected with retroviral expression vector pMSCV-LucSh assessed as reduction in VEGFR3 pan-phosphorylated tyrosine level after 24 hrs by densitometric analysis; format: cell-based; settings: MIA PaCa-2
T1 sequence (P35916 whole entry, looked up): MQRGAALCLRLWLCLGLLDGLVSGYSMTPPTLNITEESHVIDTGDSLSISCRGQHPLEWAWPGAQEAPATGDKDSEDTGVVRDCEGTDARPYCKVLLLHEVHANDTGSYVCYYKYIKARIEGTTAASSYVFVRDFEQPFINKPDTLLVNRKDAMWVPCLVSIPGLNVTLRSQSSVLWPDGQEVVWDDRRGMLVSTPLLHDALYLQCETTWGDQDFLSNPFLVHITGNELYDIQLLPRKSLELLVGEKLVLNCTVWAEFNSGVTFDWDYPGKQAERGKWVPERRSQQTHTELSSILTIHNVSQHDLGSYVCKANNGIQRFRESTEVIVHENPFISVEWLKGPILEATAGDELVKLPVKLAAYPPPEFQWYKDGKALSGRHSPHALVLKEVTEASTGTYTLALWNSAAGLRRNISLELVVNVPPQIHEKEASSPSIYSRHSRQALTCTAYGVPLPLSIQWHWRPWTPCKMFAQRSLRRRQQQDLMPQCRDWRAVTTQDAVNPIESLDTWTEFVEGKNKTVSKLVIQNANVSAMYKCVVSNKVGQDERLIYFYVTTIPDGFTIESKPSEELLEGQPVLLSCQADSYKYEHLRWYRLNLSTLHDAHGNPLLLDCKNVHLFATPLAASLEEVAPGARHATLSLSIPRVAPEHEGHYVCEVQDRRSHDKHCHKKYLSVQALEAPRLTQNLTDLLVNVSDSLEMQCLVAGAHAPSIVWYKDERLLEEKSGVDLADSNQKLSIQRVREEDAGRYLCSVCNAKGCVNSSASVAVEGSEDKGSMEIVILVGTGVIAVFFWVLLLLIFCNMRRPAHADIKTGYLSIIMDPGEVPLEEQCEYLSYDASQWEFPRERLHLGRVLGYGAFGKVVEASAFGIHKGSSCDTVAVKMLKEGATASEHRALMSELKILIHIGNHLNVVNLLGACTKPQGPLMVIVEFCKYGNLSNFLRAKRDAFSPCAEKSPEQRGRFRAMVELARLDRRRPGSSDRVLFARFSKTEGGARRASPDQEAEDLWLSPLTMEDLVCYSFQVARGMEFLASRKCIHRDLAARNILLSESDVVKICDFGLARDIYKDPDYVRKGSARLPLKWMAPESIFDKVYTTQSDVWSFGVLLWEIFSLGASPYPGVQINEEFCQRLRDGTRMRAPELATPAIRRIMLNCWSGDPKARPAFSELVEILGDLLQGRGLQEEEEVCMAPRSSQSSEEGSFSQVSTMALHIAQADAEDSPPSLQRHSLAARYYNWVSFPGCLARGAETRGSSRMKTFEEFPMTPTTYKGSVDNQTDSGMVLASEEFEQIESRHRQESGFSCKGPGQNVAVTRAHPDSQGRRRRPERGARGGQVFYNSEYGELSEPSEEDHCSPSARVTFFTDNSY
T1 sequence (Q05397 whole entry, looked up): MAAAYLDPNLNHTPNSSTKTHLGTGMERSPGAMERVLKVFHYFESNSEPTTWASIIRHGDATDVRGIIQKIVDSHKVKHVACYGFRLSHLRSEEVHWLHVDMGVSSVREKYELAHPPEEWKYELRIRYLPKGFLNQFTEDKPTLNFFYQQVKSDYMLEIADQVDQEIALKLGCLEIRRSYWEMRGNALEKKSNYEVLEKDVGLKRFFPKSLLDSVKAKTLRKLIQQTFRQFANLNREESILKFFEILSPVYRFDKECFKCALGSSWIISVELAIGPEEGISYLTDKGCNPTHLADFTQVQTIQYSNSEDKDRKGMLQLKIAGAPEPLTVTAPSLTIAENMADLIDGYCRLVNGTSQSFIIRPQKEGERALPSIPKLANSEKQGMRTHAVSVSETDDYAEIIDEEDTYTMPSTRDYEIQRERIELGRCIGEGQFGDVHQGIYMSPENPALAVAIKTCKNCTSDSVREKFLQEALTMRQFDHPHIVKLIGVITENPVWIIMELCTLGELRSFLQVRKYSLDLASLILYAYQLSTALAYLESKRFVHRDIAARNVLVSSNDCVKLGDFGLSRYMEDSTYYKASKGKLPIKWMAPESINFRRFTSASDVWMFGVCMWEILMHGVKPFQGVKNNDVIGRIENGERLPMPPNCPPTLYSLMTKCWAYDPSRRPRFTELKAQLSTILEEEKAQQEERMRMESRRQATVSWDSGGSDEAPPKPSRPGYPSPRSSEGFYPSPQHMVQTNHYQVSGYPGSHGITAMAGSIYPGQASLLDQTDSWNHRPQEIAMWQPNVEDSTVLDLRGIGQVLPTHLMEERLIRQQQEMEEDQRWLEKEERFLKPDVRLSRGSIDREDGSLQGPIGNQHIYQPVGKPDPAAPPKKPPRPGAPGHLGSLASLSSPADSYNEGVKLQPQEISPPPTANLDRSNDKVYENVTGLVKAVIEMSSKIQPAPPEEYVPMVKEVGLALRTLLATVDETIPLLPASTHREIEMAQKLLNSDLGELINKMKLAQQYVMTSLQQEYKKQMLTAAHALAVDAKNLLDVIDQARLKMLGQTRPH
Outline: (§1)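 Cells treated at increasing doses for 24 h, then lysed in NP40 buffer with inhibitors. 500 or 800 µg lysate precleared, then immunoprecipitated with FAK 4.47 or VEGFR3 9D9, with isotype IgG and no-antibody controls, overnight with Protein A/G beads at 4 °C. Immunoblotted for pan-phosphotyrosine (4G10), total FAK and total VEGFR3. Bands quantified by densitometry.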

[2] = molecular target: Platelet-derived growth factor receptor alpha (Homo sapiens) (UniProt P16234); assay: Inhibition of PDGFRA (unknown origin) at 1 uM by Z'-LYTE assay relative to control
Outline: (§2)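 Z'-LYTE SelectScreen single-point biochemical kinase assay, done by an outside service. Compound at 1 µM with 100 µM ATP in the reaction. Percent inhibition calculated per the Z'-LYTE analysis protocol, as the mean of two independent runs.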

MIA PaCa-2 [3] = assay: Cytotoxicity against human MIAPaCa2 cells transfected with retroviral expression vector pMSCV-LucSh assessed as growth inhibition at 50 uM after 72 hrs by MTS assay; format: functional, cell-based
Outline: (§3)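 Cells seeded at 5000/well, attached overnight, then given 50 µM of each analog for 72 h at 37 °C. MTS reagent added for about 1 h, absorbance read at 570 nm. Viability normalized to DMSO/untreated controls. Three independent experiments, each with 3–5 replicate wells per concentration. Cells kept in DMEM with 10% FBS.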

MIA PaCa-2 [4] = assay: Induction of apoptosis in human MIAPaCa2 cells transfected with retroviral expression vector pMSCV-LucSh at 70 uM after 24 hrs by CellEvent/TMRM dye-based microscopic analysis; format: functional, cell-based
Outline: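 10,000 cells/well plated and adhered overnight, then drug added for 24 h. Stained with 5 µM CellEvent caspase-3/7 dye plus 2.5 µM TMRM in PBS, 30 min at 37 °C in the dark. Imaged by fluorescence microscopy, and bright-green apoptotic nuclei counted in 6–8 fields per condition. Percent apoptosis normalized to control, from three independent experiments, compared by Student t test.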

[5] = molecular target: Proto-oncogene tyrosine-protein kinase Src (Homo sapiens) (UniProt P12931); assay: Inhibition of SRC (unknown origin) at 1 uM by Z'-LYTE assay relative to control; outline: as §2
MIA PaCa-2 [6] = assay: Cytotoxicity against human MIAPaCa2 cells transfected with retroviral expression vector pMSCV-LucSh assessed as inhibition of colony formation at 10 uM after 14 days by 1,9-dimethyl-methylene blue staining-based assay; format: functional, cell-based
Outline: (§4)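 700 cells/well seeded, and compound added at once at the specified concentrations. Incubated 10–14 days at 37 °C (figure legend gives 14 days). Colonies stained with 0.25% 1,9-dimethyl-methylene blue in 50% methanol for 1 h, washed, dried and scanned. Run in duplicate and repeated three times independently.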

[7] = molecular target: T1, Focal adhesion kinase 1/vascular endothelial growth factor receptor 3 (Homo sapiens); assay: Inhibition of FAK/VEGFR-3 interaction in human MCF7 cells assessed as decrease in VEGFR3 protein level at 10 uM after 24 hrs by immunoprecipitation assay; format: cell-based
Outline: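 MCF7-VEGFR3 cells treated with selected analogs for 24 h, then lysed in NP40 buffer. FAK immunoprecipitated with clone 4.47 after preclearing, 2 h antibody binding and overnight incubation with Protein A/G beads at 4 °C. Co-precipitated VEGFR3 and total FAK detected by immunoblot on 7.5% gel.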

Focal adhesion kinase 1 [8] = molecular target: T2, Focal adhesion kinase 1 (Homo sapiens, UniProt Q05397); assay: Binding affinity to biotinylated human FAK FAT domain by biolayer interoferometry
Outline: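 Bio-layer interferometry on super streptavidin biosensor tips, pre-wetted in buffer for a baseline before FAT protein immobilization. Association and dissociation measured over 210 s at two small-molecule concentrations. Kon, Koff and Kd derived from the kinetic fits.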

[9] = molecular target: T1, Focal adhesion kinase 1/vascular endothelial growth factor receptor 3 (Homo sapiens); assay: Inhibition of FAK/VEGFR-3 interaction in human MIAPaCa2 cells transfected with retroviral expression vector pMSCV-LucSh assessed as decrease in levels of VEGFR3 and phosphorylated tyrosine residues associated with FAK protein after 24 hrs by immunoprecipitation assay; format: cell-based; settings: MIA PaCa-2; outline: as §1
Focal adhesion kinase 1 [10] = molecular target: T2, Focal adhesion kinase 1; assay: Inhibition of PTK2 (unknown origin) at 1 uM by Z'-LYTE assay relative to control; outline: as §2
Target sequence in this assay (Q05397 2-1052 limits assumed): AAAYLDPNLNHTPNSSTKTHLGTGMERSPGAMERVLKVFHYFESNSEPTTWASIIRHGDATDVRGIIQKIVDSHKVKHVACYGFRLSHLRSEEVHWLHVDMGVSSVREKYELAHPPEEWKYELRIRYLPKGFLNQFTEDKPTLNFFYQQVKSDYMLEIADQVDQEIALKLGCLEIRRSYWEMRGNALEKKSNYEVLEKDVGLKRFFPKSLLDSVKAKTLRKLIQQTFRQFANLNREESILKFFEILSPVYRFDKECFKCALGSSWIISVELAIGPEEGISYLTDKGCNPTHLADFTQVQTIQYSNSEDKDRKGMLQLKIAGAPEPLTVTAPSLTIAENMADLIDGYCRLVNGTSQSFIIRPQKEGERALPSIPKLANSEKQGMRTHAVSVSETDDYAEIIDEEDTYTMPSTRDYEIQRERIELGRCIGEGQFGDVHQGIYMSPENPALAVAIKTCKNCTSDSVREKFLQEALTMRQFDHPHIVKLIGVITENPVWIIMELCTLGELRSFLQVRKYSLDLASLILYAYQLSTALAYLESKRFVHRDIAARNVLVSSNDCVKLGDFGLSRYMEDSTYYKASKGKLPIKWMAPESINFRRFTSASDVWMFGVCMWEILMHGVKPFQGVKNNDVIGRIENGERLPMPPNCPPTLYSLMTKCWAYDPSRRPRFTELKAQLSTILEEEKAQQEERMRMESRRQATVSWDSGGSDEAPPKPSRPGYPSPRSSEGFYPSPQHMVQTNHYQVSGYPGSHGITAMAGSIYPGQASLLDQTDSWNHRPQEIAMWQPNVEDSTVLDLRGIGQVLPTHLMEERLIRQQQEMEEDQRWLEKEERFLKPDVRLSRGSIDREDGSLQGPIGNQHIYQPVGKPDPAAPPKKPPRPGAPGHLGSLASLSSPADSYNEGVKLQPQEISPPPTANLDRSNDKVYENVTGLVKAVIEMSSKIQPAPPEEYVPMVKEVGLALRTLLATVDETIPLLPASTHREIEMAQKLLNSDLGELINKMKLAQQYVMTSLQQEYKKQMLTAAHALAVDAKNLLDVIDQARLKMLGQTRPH

[11] = molecular target: Vascular endothelial growth factor receptor 3 (Homo sapiens) (UniProt P35916); assay: Inhibition of FLT4 (unknown origin) at 1 uM by Z'-LYTE assay relative to control
Sequence of Vascular endothelial growth factor receptor 3 (Homo sapiens) (P35916 whole entry): as the sequence (P35916 whole entry, looked up) above
Outline: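 Z'-LYTE SelectScreen single-point biochemical kinase assay, run as a contracted service. Compound at 1 µM and ATP at 100 µM in the reaction. Percent inhibition calculated per the Z'-LYTE analysis protocol, given as the mean of two independent runs.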

MCF7 [12] = assay: Induction of apoptosis in human MCF7 cells overexpressing VEGFR-3/FAK assessed as increase in PARP cleavage after 24 hrs; format: functional, cell-based
Outline: (§5)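 MCF7-VEGFR3 cells grown to about 80% confluence, then given compound at the indicated concentrations for 24 h at 37 °C. Lysed in 1% NP40 buffer with phosphatase and protease inhibitors. 30 µg protein run by SDS-PAGE and immunoblotted with caspase-3 and PARP rabbit polyclonal antibodies, detected by ECL.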

[13] = molecular target: Insulin-like growth factor 1 receptor (Homo sapiens) (UniProt P08069); assay: Inhibition of IGF1R (unknown origin) at 1 uM by Z'-LYTE assay relative to control; outline: as §2
MCF7 [14] = assay: Cytotoxicity against human MCF7 cells overexpressing VEGFR-3/FAK assessed as inhibition of colony formation at 10 uM after 14 days by 1,9-dimethyl-methylene blue staining-based assay; format: functional, cell-based
Outline: (§6)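 Colony formation. 700 cells/well seeded with compound added immediately, then incubated at 37 °C for 10–14 days (legend: 14 days). Colonies stained for 1 h with 0.25% 1,9-dimethyl-methylene blue in 50% methanol, washed, dried and scanned. Duplicate wells, three independent experiments.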

[15] = molecular target: Vascular endothelial growth factor receptor 2 (Homo sapiens) (UniProt P35968); assay: Inhibition of KDR (unknown origin) at 1 uM by Z'-LYTE assay relative to control; outline: as §2
[16] = molecular target: T1, Focal adhesion kinase 1/vascular endothelial growth factor receptor 3 (Homo sapiens); assay: Inhibition of FAK/VEGFR-3 interaction in human MIAPaCa2 cells transfected with retroviral expression vector pMSCV-LucSh assessed as reduction in VEGFR3 pan-phosphorylated tyrosine level after 24 hrs by immunoprecipitation assay; format: cell-based; settings: MIA PaCa-2; outline: as §1
MIA PaCa-2 [17] = assay: Induction of apoptosis in human MIAPaCa2 cells transfected with retroviral expression vector pMSCV-LucSh assessed as increase in caspase-3 cleavage after 24 hrs; format: functional, cell-based
Outline: (§7)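 Cells seeded to reach about 80% confluence at 24 h, then drug-treated at increasing doses for 24 h at 37 °C. Lysed in 1% NP40 buffer with protease and phosphatase inhibitors. 30 µg protein run on SDS gel and transferred to PVDF. Immunoblotted overnight at 4 °C with caspase-3 and PARP rabbit polyclonals for cleavage products. ECL detection.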

MCF7 [18] = assay: Cytotoxicity against human MCF7 cells overexpressing VEGFR-3/FAK after 72 hrs by MTS assay; format: functional, cell-based
Outline: (§8)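 MTS assay. Cells kept in DMEM with 10% FBS, plated at 5000 cells/well and left to attach overnight, then exposed to compound (screening at 50 µM) for 72 h at 37 °C. MTS reagent added for about 1 h, then absorbance read at 570 nm. Viability normalized to DMSO/untreated controls. Three independent experiments, 3–5 replicate wells per concentration.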

[19] = molecular target: Epidermal growth factor receptor (Homo sapiens) (UniProt P00533); assay: Inhibition of EGFR (unknown origin) at 1 uM by Z'-LYTE assay relative to control; outline: as §2
[20] = molecular target: RAC-alpha serine/threonine-protein kinase (Homo sapiens) (UniProt P31749); assay: Inhibition of AKT1 (unknown origin) at 1 uM by Z'-LYTE assay relative to control; outline: as §2
[21] = molecular target: T1, Focal adhesion kinase 1/vascular endothelial growth factor receptor 3 (Homo sapiens); assay: Inhibition of FAK/VEGFR-3 interaction in human MIAPaCa2 cells transfected with retroviral expression vector pMSCV-LucSh assessed as decrease in levels of VEGFR3 and phosphorylated tyrosine residues associated with FAK protein after 24 hrs by densitometric analysis; format: cell-based; settings: MIA PaCa-2; outline: as §1
MCF7 [22] = assay: Induction of apoptosis in human MCF7 cells overexpressing VEGFR-3/FAK assessed as increase in caspase-3 cleavage after 24 hrs; format: functional, cell-based; outline: as §5
MIA PaCa-2 [23] = assay: Induction of apoptosis in human MIAPaCa2 cells transfected with retroviral expression vector pMSCV-LucSh assessed as increase in PARP cleavage after 24 hrs; format: functional, cell-based; outline: as §7
[24] = molecular target: Vascular endothelial growth factor receptor 1 (Homo sapiens) (UniProt P17948); assay: Inhibition of FLT1 (unknown origin) at 1 uM by Z'-LYTE assay relative to control; outline: as §2
Sequence of Vascular endothelial growth factor receptor 1 (Homo sapiens) (P17948 whole entry): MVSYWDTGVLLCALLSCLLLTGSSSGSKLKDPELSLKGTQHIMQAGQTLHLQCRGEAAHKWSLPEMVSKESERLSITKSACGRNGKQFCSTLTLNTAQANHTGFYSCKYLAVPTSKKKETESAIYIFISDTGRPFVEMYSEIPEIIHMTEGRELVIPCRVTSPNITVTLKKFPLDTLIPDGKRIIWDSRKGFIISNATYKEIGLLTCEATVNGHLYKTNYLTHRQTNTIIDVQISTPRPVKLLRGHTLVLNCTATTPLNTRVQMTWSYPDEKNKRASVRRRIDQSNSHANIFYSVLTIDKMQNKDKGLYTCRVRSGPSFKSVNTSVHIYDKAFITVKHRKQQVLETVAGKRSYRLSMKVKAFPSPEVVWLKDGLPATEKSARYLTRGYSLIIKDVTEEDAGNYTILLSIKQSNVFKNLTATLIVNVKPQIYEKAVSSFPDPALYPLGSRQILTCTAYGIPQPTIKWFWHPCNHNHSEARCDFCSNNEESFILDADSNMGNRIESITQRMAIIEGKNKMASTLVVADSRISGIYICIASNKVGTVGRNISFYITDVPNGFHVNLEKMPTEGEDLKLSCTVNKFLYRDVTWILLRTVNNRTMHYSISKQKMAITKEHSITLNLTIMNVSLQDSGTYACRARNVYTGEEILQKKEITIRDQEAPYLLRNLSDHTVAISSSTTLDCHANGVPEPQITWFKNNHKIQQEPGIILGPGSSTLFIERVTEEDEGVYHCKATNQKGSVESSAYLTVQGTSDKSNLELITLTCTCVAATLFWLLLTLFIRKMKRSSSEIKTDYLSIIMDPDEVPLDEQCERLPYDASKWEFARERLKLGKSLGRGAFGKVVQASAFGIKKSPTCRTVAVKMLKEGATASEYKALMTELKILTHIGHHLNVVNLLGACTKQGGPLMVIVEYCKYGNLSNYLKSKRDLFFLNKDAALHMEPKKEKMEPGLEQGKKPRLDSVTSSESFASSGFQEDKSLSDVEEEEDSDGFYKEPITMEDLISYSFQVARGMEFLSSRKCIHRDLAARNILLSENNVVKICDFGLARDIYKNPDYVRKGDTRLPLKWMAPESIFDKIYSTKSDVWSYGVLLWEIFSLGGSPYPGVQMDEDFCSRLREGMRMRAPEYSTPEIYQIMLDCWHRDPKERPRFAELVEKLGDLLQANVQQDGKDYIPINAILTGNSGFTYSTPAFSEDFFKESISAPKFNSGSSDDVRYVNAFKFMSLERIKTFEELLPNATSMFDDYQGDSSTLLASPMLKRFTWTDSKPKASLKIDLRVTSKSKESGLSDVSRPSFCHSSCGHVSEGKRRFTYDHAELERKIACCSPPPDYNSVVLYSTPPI

[25] = molecular target: Protein-tyrosine kinase 2-beta (Homo sapiens) (UniProt Q14289); assay: Inhibition of PTK2B (unknown origin) at 1 uM by Z'-LYTE assay relative to control; outline: as §2
PANC-1 = assay: Cytotoxicity against human PANC1 cells transfected with retroviral expression vector pMSCV-LucSh assessed as growth inhibition at 50 uM after 72 hrs by MTS assay; format: functional, cell-based; outline: as §3
U-87MG ATCC = assay: Cytotoxicity against human U87 cells assessed as growth inhibition at 50 uM after 72 hrs by MTS assay; format: functional, cell-based; outline: as §8
C8161 = assay: Cytotoxicity against human C8161 cells assessed as growth inhibition at 50 uM after 72 hrs by MTS assay; format: functional, cell-based; outline: as §8
A-375 = assay: Cytotoxicity against human A375 cells assessed as growth inhibition at 50 uM after 72 hrs by MTS assay; format: functional, cell-based; outline: as §8
MDA-MB-231 = assay: Cytotoxicity against human MDA-MB-231 cells assessed as growth inhibition at 50 uM after 72 hrs by MTS assay; format: functional, cell-based; outline: as §8
MIA PaCa-2 [26] = assay: Cytotoxicity against human MIAPaCa2 cells transfected with retroviral expression vector pMSCV-LucSh assessed as inhibition of colony formation at >10 uM after 14 days by 1,9-dimethyl-methylene blue staining-based assay; format: functional, cell-based; outline: as §4
MCF7 [27] = assay: Cytotoxicity against human MCF7 cells overexpressing VEGFR-3/FAK assessed as inhibition of colony formation at >10 uM after 14 days by 1,9-dimethyl-methylene blue staining-based assay; format: functional, cell-based; outline: as §6

CN(C)CCN(Cc1ccc(Cl)cc1)c1ccc2ccccc2n1
4%: inhibition [11] | inhibition [19]
1%: inhibition [24]
13%: inhibition (Focal adhesion kinase 1 [10])
active: inhibition [1] Dose-dependent effect | growth inhibition (GI) (MIA PaCa-2 [3]) | Activity (MIA PaCa-2 [4]) | inhibition (MIA PaCa-2 [6]) | inhibition [7] | inhibition [9] Dose-dependent effect | Activity (MCF7 [12]) Dose-dependent effect | inhibition (MCF7 [14]) | inhibition [16] Dose-dependent effect | Activity (MIA PaCa-2 [17]) Dose-dependent effect | Activity (MCF7 [18]) | inhibition [21] Dose-dependent effect | Activity (MCF7 [22]) Dose-dependent effect | Activity (MIA PaCa-2 [23]) Dose-dependent effect | growth inhibition (GI) (PANC-1)
7%: inhibition [20]
3%: inhibition [5]
8%: inhibition [2]
18 nM: Kd (Focal adhesion kinase 1 [8])
0%: inhibition [25]
11%: inhibition [13]
14%: inhibition [15]

CN(C)CCNc1ccccn1
inactive: growth inhibition (GI) (MIA PaCa-2 [3]) | growth inhibition (GI) (U-87MG ATCC) | Activity (Focal adhesion kinase 1 [8]) | growth inhibition (GI) (C8161) | growth inhibition (GI) (A-375) | growth inhibition (GI) (MDA-MB-231) | growth inhibition (GI) (PANC-1)

CCCCCCCCCCCCN(CCN(C)C)c1ccccn1
active: growth inhibition (GI) (MIA PaCa-2 [3]) | growth inhibition (GI) (U-87MG ATCC) | growth inhibition (GI) (C8161) | growth inhibition (GI) (A-375) | growth inhibition (GI) (MDA-MB-231) | growth inhibition (GI) (PANC-1)

CN(C)CCN(Cc1ccc(Cl)cc1)c1ccccn1 [CHLORPYRAMIN HYDROCHLORIDE]
active: inhibition [1] Dose-dependent effect | inhibition [9] Dose-dependent effect | inhibition [16] Dose-dependent effect | inhibition (MIA PaCa-2 [26]) | inhibition [21] Dose-dependent effect | inhibition (MCF7 [27])
570 nM: Kd (Focal adhesion kinase 1 [8])

CCCN(CCN(C)C)c1ccccn1
inactive: growth inhibition (GI) (MIA PaCa-2 [3]) | growth inhibition (GI) (U-87MG ATCC) | growth inhibition (GI) (C8161) | growth inhibition (GI) (A-375) | growth inhibition (GI) (MDA-MB-231) | growth inhibition (GI) (PANC-1)

CCCCCCN(CCN(C)C)c1ccccc1
inactive: growth inhibition (GI) (MIA PaCa-2 [3]) | growth inhibition (GI) (U-87MG ATCC) | growth inhibition (GI) (C8161) | growth inhibition (GI) (A-375) | growth inhibition (GI) (MDA-MB-231) | growth inhibition (GI) (PANC-1)

CCCCCCCCN(CCN(C)C)c1ccccn1
active: growth inhibition (GI) (MIA PaCa-2 [3]) | growth inhibition (GI) (U-87MG ATCC) | growth inhibition (GI) (C8161) | growth inhibition (GI) (A-375) | growth inhibition (GI) (MDA-MB-231) | growth inhibition (GI) (PANC-1)

CCCCCCCCCCN(CCN(C)C)c1ccccn1
active: growth inhibition (GI) (MIA PaCa-2 [3]) | growth inhibition (GI) (U-87MG ATCC) | growth inhibition (GI) (C8161) | growth inhibition (GI) (A-375) | growth inhibition (GI) (MDA-MB-231) | growth inhibition (GI) (PANC-1)
